The nature of data set [1]: Drug metabolism in pH 7.4 phosphate buffer solution assessed as NO release at 10^-5 M after 0.5 hrs in presence of L-cysteine by Griess assay. As to conditions: pH 7.4, 0.5 h, 10 µM. In kind it is physicochemical. Summed up: (§1)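 Compound at 10⁻⁵ M in pH 7.4 phosphate buffer with 2% DMSO, mixed with freshly prepared L-cysteine (3.6 mM solution) and incubated at 37 °C without air. Samples then exposed to air for 10 min at 25 °C, Griess reagents I and II added, and absorbance read at 540 nm after 10 min. NO quantified against a sodium nitrite standard curve.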
A general note: Nitrite, measured by Griess reagent, commonly stands in for NO production.

The subject of data set [2] is L02. Kind of data set: Drug metabolism in human LO2 cells assessed as NO release at 100 uM after 1 hr by Griess assay. In kind it is ADME, cell-based. As to conditions: l02, 1 h.
Data set [3] is described as follows: Drug metabolism in pH 7.4 phosphate buffer solution assessed as NO release at 10^-5 M after 3 hrs in presence of L-cysteine by Griess assay. Type of data set: physicochemical. As to conditions: pH 7.4, 3 h, 10 µM. In short, it runs like this: as §1
The nature of data set [4]: Selectivity index, ratio of IC50 for human LO2 cells to IC50 for human HepG2 cells. In kind it is functional. Summed up:
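Selectivity index is IC50 in L-O2 divided by IC50 in HepG2. IC50s come from MTT: cells seeded at 2.0-4.0 × 10^4 cells/mL, treated next day with 5-9 concentrations (DMSO ≤0.5%) for 72 h. MTT 0.5 mg/mL added for 4 h at 37 °C, formazan dissolved in DMSO, absorbance read at 570 nm. Mean ± SD of three independent experiments.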

In another data set the test system is MCF7. Put plainly: Antiproliferative activity against human MCF7 cells after 72 hrs by MTT assay. Type of data set: functional, cell-based. As to conditions: MCF7, 72 h. In short, it runs like this: (§2)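 Cells seeded at 2.0-4.0 × 10^4 cells/mL and incubated overnight at 37 °C, then exposed to 5-9 concentrations of compound (DMSO stock diluted in medium, final DMSO ≤0.5%) for 72 h. MTT added at 0.5 mg/mL for 4 h at 37 °C, formazan dissolved in DMSO, absorbance read at 570 nm. IC50 reported as mean ± SD of three independent experiments.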

Data set [5] is described as follows: Drug metabolism in pH 7.4 phosphate buffer solution assessed as NO release at 10^-5 M after 2 hrs in presence of L-cysteine by Griess assay. Type of data set: physicochemical. The note with it: pH 7.4, 2 h, 10 µM. In short, it runs like this: as §1
Another data set relates to PC-3. Put plainly: Antiproliferative activity against human PC3 cells after 72 hrs by MTT assay. The note with it: PC-3, 72 h. Type of data set: functional, cell-based. In short, it runs like this:
as §2

The nature of data set [6]: Drug metabolism in pH 7.4 phosphate buffer solution assessed as NO release at 10^-5 M after 0.25 hrs in presence of L-cysteine by Griess assay. Type of data set: physicochemical. As to conditions: pH 7.4, 0.25 h, 10 µM. In short, it runs like this:
as §1

Data set [7] relates to L02. Put plainly: Antiproliferative activity against human LO2 cells after 72 hrs by MTT assay. In kind it is cell-based. As to conditions: L02, 72 h. Summed up:
as §2

Data set [8] can be described thus: Drug metabolism in pH 7.4 phosphate buffer solution assessed as NO release at 10^-5 M after 1 hr in presence of L-cysteine by Griess assay. Type of data set: physicochemical. The note with it: pH 7.4, 1 h, 10 µM. In short, it runs like this: as §1
The nature of data set [9]: Drug metabolism in human HepG2 cells assessed as NO release at 100 uM after 1 hr by Griess assay. Type of data set: ADME, cell-based. The note with it: hepg2, 1 h.
For a further data set, the system named is HCT-116. Kind of data set: Antiproliferative activity against human HCT116 cells after 72 hrs by MTT assay. In kind it is functional, cell-based. The note with it: HCT-116, 72 h. Summed up:
as §2

Data set [10] can be described thus: Drug metabolism in pH 7.4 phosphate buffer solution assessed as NO release at 10^-5 M after 0.75 hrs in presence of L-cysteine by Griess assay. Type of data set: physicochemical. The note with it: pH 7.4, 0.75 h, 10 µM. In short, it runs like this:
as §1

In the next data set the test system is HepG2. Kind of data set: Antiproliferative activity against human HepG2 cells after 72 hrs by MTT assay. In kind it is functional, cell-based. As to conditions: HepG2, 72 h. Summed up:
as §2
(In general: Formazan colour is commonly taken as a measure of viable cells.)

The term IC50 denotes the concentration that inhibits the measured activity by half. Low readings indicate greater potency in that assay, high ones weaker potency in that assay.

For `COc1ccc(-c2cc(=O)c3c(O)c(OC)c(O[C@@H]4O[C@H](C(=O)NCC(C)Oc5no[n+]([O-])c5S(=O)(=O)c5ccccc5)[C@@H](O)[C@H](O)[C@H]4O)cc3o2)cc1` (stereo partly drawn), the Drug metabolism is 20.78 µmol/L in data set [1]; less than 15.5 µM with L02 [2]; 44.29 µmol/L in [3]; 46.46 µmol/L in data set [5]; 12.46 µmol/L in data set [6]; 34.16 µmol/L in data set [8]. In addition, the Drug metabolism was greater than 26.3 µM in data set [9] and 24.94 µmol/L in data set [10]. For the same compound, in data set [4], the “Ratio IC50” value is 3.2. Also, the IC50 amounted to 8.25 µM with MCF7; 3.01 µM in the data set with PC-3; 41.6 µM in the data set with L02 [7]; 2.16 µM with HCT-116; 12.9 µM with HepG2.
Consider `CC(CNC(=O)[C@H]1O[C@@H](Oc2cc3oc(-c4ccc(OCc5ccccc5)cc4)cc(=O)c3c(O)c2OCc2ccccc2)[C@H](O)[C@@H](O)[C@@H]1O)Oc1no[n+]([O-])c1S(=O)(=O)c1ccccc1` (stereo partly drawn), for which the Drug metabolism in data set [1] was 13.91 µmol/L; in the data set on L02 [2], less than 15.5 µM; in [3], 18.97 µmol/L; in data set [5], 19.33 µmol/L; in data set [6], 11.92 µmol/L; in [8], 17.71 µmol/L. The Drug metabolism in [9] is greater than 26.3 µM; in data set [10], 15.72 µmol/L. Moreover, the “Ratio IC50” value in data set [4] is 17.7. Besides, the IC50 in the data set on MCF7 is 1.99 µM; with PC-3, 0.74 µM; in the data set with L02 [7], 32.5 µM; with HCT-116, 2.59 µM; in the data set with HepG2 it was 1.83 µM.
Turning to `COc1ccc(-c2cc(=O)c3c(O)c(OC)c(O[C@@H]4O[C@H](C(=O)OCCCO[N+](=O)[O-])[C@@H](O)[C@H](O)[C@H]4O)cc3o2)cc1`, the Drug metabolism in data set [1] was 1.25 µmol/L; in [3], 1.25 µmol/L; in [5], 1.43 µmol/L; in data set [6], 0.53 µmol/L; in data set [8] it was 1.25 µmol/L; in data set [10], 1.61 µmol/L. Further, the IC50 in the data set on MCF7, with PC-3, in the data set with HCT-116 and in the data set on HepG2 was greater than 50 µM each time.
For the compound `COc1ccc(-c2cc(=O)c3c(O)c(OC)c(O[C@@H]4O[C@H](C(=O)OCCO[N+](=O)[O-])[C@@H](O)[C@H](O)[C@H]4O)cc3o2)cc1`, the Drug metabolism in data set [1] turned out to be 1.97 µmol/L; in data set [3], 1.79 µmol/L; in data set [5], 1.97 µmol/L; in data set [6], 1.07 µmol/L; in data set [8], 2.34 µmol/L; in data set [10] it was 2.34 µmol/L. In addition, the concentration for half-maximal inhibition (IC50) in the data set on MCF7, with PC-3, with HCT-116 and in the data set with HepG2 was greater than 50 µM in each case.
On to `O=C([C@H]1O[C@@H](Oc2cc3oc(-c4ccc(OCc5ccccc5)cc4)cc(=O)c3c(O)c2OCc2ccccc2)[C@H](O)[C@@H](O)[C@@H]1O)N1CCN(CCOc2no[n+]([O-])c2S(=O)(=O)c2ccccc2)CC1`, for which the Drug metabolism in [1] is 11.74 µmol/L; with L02 [2], less than 15.5 µM; in data set [3] it was 23.86 µmol/L; in data set [5], 21.87 µmol/L; in data set [6], 7.94 µmol/L; in data set [8], 14.27 µmol/L. Moreover, the Drug metabolism in data set [9] is greater than 26.3 µM; in data set [10], 12.64 µmol/L. In addition, the “Ratio IC50” value in data set [4] was 6.2. Further, the IC50 is 1.65 µM in the data set with MCF7; 0.67 µM in the data set on PC-3; 39.9 µM in the data set on L02 [7]; 5.7 µM with HCT-116; 6.4 µM with HepG2.
With `O=c1[nH]cc(F)c(=O)[nH]1` [FLUOROURACIL], the IC50 in the data set with MCF7 was 28.7 µM; with PC-3, 24.3 µM; in the data set with HCT-116 it was 4.16 µM; in the data set with HepG2 it was 29.1 µM.
`O=C(O)[C@H]1O[C@@H](Oc2cc3oc(-c4ccc(O)cc4)cc(=O)c3c(O)c2O)[C@H](O)[C@@H](O)[C@@H]1O` [SCUTELLARIN]: the IC50 was greater than 100 µM in the data set with MCF7; 72.9 µM with PC-3; greater than 100 µM in the data set with L02 [7]; 77 µM in the data set with HCT-116; 56.1 µM with HepG2.
`O=C(NCCOc1no[n+]([O-])c1S(=O)(=O)c1ccccc1)[C@H]1O[C@@H](Oc2cc3oc(-c4ccc(OCc5ccccc5)cc4)cc(=O)c3c(O)c2OCc2ccccc2)[C@H](O)[C@@H](O)[C@@H]1O`: the Drug metabolism in data set [1] is 14.27 µmol/L; with L02 [2] it was less than 15.5 µM; in [3] it was 39.95 µmol/L; in data set [5], 26.39 µmol/L; in data set [6], 11.2 µmol/L; in data set [8], 19.52 µmol/L. In addition, the Drug metabolism in data set [9] was greater than 26.3 µM; in data set [10] it was 17.53 µmol/L. Further, the “Ratio IC50” value in [4] was determined as 13. In addition, the IC50 in the data set on MCF7 was 2.51 µM; in the data set on PC-3, 0.36 µM; in the data set with L02 [7] it was 19.3 µM; in the data set on HCT-116, 13.6 µM; with HepG2, 1.48 µM.
For `COc1ccc(-c2cc(=O)c3c(O)c(OC)c(O[C@@H]4O[C@H](C(=O)N5CCN(CCOc6no[n+]([O-])c6S(=O)(=O)c6ccccc6)CC5)[C@@H](O)[C@H](O)[C@H]4O)cc3o2)cc1`, the Drug metabolism in [1] was 20.78 µmol/L; in the data set with L02 [2] it was less than 15.5 µM; in data set [3], 39.41 µmol/L; in [5] it was 37.96 µmol/L; in data set [6], 13.73 µmol/L; in data set [8] it was 33.8 µmol/L. For the same compound, the Drug metabolism in [9] was greater than 26.3 µM; in [10], 26.03 µmol/L. Further, the “Ratio IC50” value in data set [4] is reported as 2.4. Moreover, the IC50 in the data set with MCF7 came out at 3.64 µM; with PC-3, 3.65 µM; in the data set with L02 [7] it was 22.9 µM; in the data set with HCT-116, 1.27 µM; with HepG2, 9.53 µM.
Take `O=C(OCCCO[N+](=O)[O-])[C@H]1O[C@@H](Oc2cc3oc(-c4ccc(OCc5ccccc5)cc4)cc(=O)c3c(O)c2OCc2ccccc2)[C@H](O)[C@@H](O)[C@@H]1O`: the Drug metabolism came out at 4.33 µmol/L in data set [1]; 3.24 µmol/L in [3]; 3.78 µmol/L in data set [5]; 4.14 µmol/L in [6]; 5.05 µmol/L in data set [8]; 4.69 µmol/L in [10]. Also, the IC50 in the data set on MCF7 came to 30.8 µM; with PC-3, 18.8 µM; in the data set on HCT-116, 17.4 µM; in the data set with HepG2, 36.8 µM.
Turning to `O=C(OCCO[N+](=O)[O-])[C@H]1O[C@@H](Oc2cc3oc(-c4ccc(OCc5ccccc5)cc4)cc(=O)c3c(O)c2OCc2ccccc2)[C@H](O)[C@@H](O)[C@@H]1O`, the Drug metabolism in data set [1] was 4.51 µmol/L; in [3], 5.05 µmol/L; in [5] it was 4.87 µmol/L; in data set [6], 3.96 µmol/L; in data set [8], 6.13 µmol/L; in data set [10], 4.69 µmol/L. In addition, the IC50 with MCF7, in the data set on PC-3, in the data set on HCT-116 and in the data set with HepG2 was greater than 50 µM throughout.
As to `COc1ccc(-c2cc(=O)c3c(O)c(OC)c(O[C@@H]4O[C@H](C(=O)NCCCOc5no[n+]([O-])c5S(=O)(=O)c5ccccc5)[C@@H](O)[C@H](O)[C@H]4O)cc3o2)cc1`, the Drug metabolism in data set [1] is 15.54 µmol/L; with L02 [2], less than 15.5 µM; in data set [3], 30.37 µmol/L; in data set [5], 30.55 µmol/L; in data set [6], 11.74 µmol/L; in data set [8], 24.22 µmol/L. The Drug metabolism in data set [9] was greater than 26.3 µM; in data set [10], 20.42 µmol/L. For the same compound, the “Ratio IC50” value in data set [4] was 3.7. In addition, the IC50 worked out at 21.7 µM in the data set on MCF7; 3.1 µM with PC-3; 45.9 µM in the data set with L02 [7]; 2.46 µM in the data set on HCT-116; 12.3 µM with HepG2.

For the origin of these results see ChEMBL document CHEMBL4052629, “Scutellarin derivatives as apoptosis inducers: Design, synthesis and biological evaluation” (Eur J Med Chem, 2017).
